Assay results published in PubChem BioAssay.
Activity calls are given as the source filed them.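 The calls were made as follows, unless noted: active = viability at or below 30% in both replicate assays; inconclusive = viability at or below 30% in just one of the two assays; inactive = the rest.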

Key:
[1] = reducers of endogenous Her2 protein level, primary screen, SKBR3 breast tumor cells, AlphaScreen, ATP viability (AID 461;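 active = Her2 level under about 52% in both replicate screens, with viability over 70% of control, limit read from the data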;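 as to Her2 level: lower value means less Her2 protein in the cells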;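 as to viability: percent of carrier control wells set as 100% viability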); conditions: 18-24 h, measured here: SKBR3 viability, ATP luminescence, at 10 µM
[2] = target: Receptor tyrosine-protein kinase erbB-2 (Homo sapiens) (UniProt P04626); experiment: as above; conditions: 18-24 h, at 10 µM, stronger effect = lower value
[3] = SK-BR-3 cell growth inhibitors, pilot screen, 24 h, human (AID 572;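 active = viability at or below 10% of carrier control in both of two separate runs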;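 also: compound exposure lasted between 18 and 24 h rather than exactly 24 h; 100% = carrier-treated control wells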); conditions: SK-BR-3 viability, CellTiter-Glo luminescence, at 10 µM, stronger effect = lower value
[4] = HUVEC growth inhibition – cell-based, human, primary screen (AID 575); conditions: HUVEC proliferation, CellTiter-Glo luminescence, 72 h; at 10 µM; stronger effect = lower value;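 also: 100% = median of untreated cell wells with 0.1% DMSO on each plate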
How it was run: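 Test system: primary human umbilical vein endothelial cells; medium: endothelial basal medium with 2% FBS plus growth supplements; dosing: 10 µM compound only; times: 72 h treatment at 37 °C; signal: CTG luminescence; read-out: % viability relative to median vehicle-well signal on each plate; control set: vehicle and MePR control wells; plate: 384-well, collagen-coated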

[5] = growth inhibitors of H69AR lung tumor, primary screen, human, duplicate replicates (AID 580;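 active = viability at or under a set limit in both replicates, limit being median viability minus 3 SD, cut at about 48% in these data, passing the limit was not always enough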;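 also: 100% = mean luminescence of untreated wells and 0% = no signal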); conditions: H69AR lung tumor cells viability, ATP luminescence, 72 h; at 10 µM; stronger effect = lower value
[6] = reversal of MRP1-mediated doxorubicin resistance, pilot screen, H69AR cells, doxorubicin co-treatment (AID 601;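 active = viability loss from added drug above about 55%, and viability with drug at most 40%, in both replicates, limit read from the data, passing the limit was not always enough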); conditions: CellTiter-Glo, 72 h, at 10 µM; for differential viability (reversal): stronger effect = higher value
[7] = 384-well plate pilot, post-Golgi transport modulator project, inhibition of yeast transport mutant growth (AID 636; in the data active = inhibition above about 31%); conditions: absorbance 615 nm, about 18 h, stronger effect = higher value
[8] = growth suppression of yeast trafficking mutant, preliminary HTS, modulators of trafficking downstream of Golgi apparatus project, 1536-format plate, OD 615 nm (AID 637; in the data active = inhibition above about 30%); conditions: yeast transport mutant growth, absorbance 615 nm, 18 h; stronger effect = higher value
[9] = H69AR cells + 2 uM doxorubicin, measured here: viability with 2 uM doxorubicin, stronger effect = lower value
[10] = H69AR cells, compound alone cytotoxicity

Sequence of Receptor tyrosine-protein kinase erbB-2 (Homo sapiens) (P04626 whole entry, looked up): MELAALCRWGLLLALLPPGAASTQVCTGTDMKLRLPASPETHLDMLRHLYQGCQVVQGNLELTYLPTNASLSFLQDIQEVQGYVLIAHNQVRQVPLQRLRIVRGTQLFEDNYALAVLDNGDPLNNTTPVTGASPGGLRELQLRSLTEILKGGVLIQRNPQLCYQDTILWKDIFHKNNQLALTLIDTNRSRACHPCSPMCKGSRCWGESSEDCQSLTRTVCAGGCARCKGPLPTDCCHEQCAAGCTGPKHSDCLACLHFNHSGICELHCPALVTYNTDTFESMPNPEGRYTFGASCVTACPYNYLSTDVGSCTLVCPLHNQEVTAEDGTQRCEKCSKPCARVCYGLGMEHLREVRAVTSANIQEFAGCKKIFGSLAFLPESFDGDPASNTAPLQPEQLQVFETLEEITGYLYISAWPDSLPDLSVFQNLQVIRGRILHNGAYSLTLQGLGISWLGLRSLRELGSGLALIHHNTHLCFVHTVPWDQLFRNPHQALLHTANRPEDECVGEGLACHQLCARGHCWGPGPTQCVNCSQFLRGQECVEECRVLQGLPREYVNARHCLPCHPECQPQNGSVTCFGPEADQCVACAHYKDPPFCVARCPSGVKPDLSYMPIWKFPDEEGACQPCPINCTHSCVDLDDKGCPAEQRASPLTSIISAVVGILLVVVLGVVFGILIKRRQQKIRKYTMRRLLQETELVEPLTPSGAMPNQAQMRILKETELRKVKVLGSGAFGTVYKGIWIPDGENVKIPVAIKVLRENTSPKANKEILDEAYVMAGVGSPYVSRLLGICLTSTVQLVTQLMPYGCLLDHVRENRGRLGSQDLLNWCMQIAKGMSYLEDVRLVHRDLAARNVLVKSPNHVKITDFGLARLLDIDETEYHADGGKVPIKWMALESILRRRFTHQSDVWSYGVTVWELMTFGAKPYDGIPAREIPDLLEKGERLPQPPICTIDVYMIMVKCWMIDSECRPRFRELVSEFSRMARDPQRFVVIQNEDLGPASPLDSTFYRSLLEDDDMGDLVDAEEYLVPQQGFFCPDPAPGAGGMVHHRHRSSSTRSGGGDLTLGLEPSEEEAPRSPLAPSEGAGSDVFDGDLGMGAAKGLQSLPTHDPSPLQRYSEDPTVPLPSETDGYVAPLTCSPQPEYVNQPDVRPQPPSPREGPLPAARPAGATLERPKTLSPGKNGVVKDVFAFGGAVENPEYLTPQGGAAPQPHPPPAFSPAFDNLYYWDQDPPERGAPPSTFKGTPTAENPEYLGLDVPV

Row | SMILES | viability [1] [%] | Her2 level [2] | viability [3] | viability [4] | viability [5] | differential viability (reversal) ([6]; H69AR cells + 2 uM doxorubicin) | viability [6, 9] [%] | viability [6, 10] [%] | inhibition [7] | inhibition [8]
1 | N#C[C@@H]1[C@@H]2C(=O)N(c3ccc4c(c3)OCCO4)C(=O)[C@@H]2C2c3ccccc3C=CN21 (stereo not given in full) | 84.5 | 72% (inactive) | 84.5% (inactive) | 95.8% (inactive) | 92.8% (inactive) | -0.82% (inactive) | 93.6 | 92.8 | -0.53% (inactive) | -5.48% (inactive)
2 | CCOc1ccc(NC(=O)CN2CCN(CC(=O)c3ccc(OCC)cc3)CC2)cc1 | 95 | 89% (inactive) | 95% (inactive) | 77.8% (inactive) | 89.3% (inactive) | 1.23% (inactive) | 88.1 | 89.3 | -4.87% (inactive) | -2.83% (inactive)
3 | COc1ccc(Cn2c(=O)[nH]c3cc(C(=O)NCCCN4CCCC4)ccc3c2=O)cc1 | 106 | 94% (inactive) | 106% (inactive) | 103% (inactive) | 92.3% (inactive) | 6.71% (inactive) | 85.6 | 92.3 | -7.03% (inactive) | 4.33% (inactive)
4 | CS(=O)(=O)NCc1nnc(SCC(=O)NC2CCCCC2)n1-c1ccc(F)cc1 | 98.5 | 100% (inactive) | 98.5% (inactive) | 102% (inactive) | 97.6% (inactive) | 9.24% (inactive) | 88.4 | 97.6 | -6.18% (inactive) | 12.3% (inactive)
5 | CC(=O)c1c(C)[nH]c(C(=O)NCc2cccs2)c1C | 97 | 90% (inactive) | 97% (inactive) | 93.8% (inactive) | 94.9% (inactive) | 11.2% (inactive) | 83.7 | 94.9 | 0.39% (inactive) | -1.45% (inactive)
6 | O=P(O)(O)C(O)C(F)(F)C(F)(F)C(F)(F)C(F)F (stereo not given) | 108 | 77.5% (inactive) | 108% (inactive) | 110% (inactive) | 92.5% (inactive) | -5.62% (inactive) | 98.1 | 92.5 | -7.76% (inactive) | -6.17% (inactive)
7 | Cn1c(CN2CCOCC2)nnc1SCC(=O)NCCc1ccccc1 | 104 | 83% (inactive) | 104% (inactive) | 73.6% (inactive) | 91.8% (inactive) | 11.4% (inactive) | 80.4 | 91.8 | -2.08% (inactive) | -2.86% (inactive)
8 | O=C(CN(Cc1ccc(F)cc1)C(=O)Cn1nnc2ccccc21)NCC1CCCO1 (stereo not given) | 110 | 90.5% (inactive) | 110% (inactive) | 118% (inactive) | 90.3% (inactive) | 4.51% (inactive) | 85.8 | 90.3 | 0.13% (inactive) | -1.64% (inactive)
9 | CCOCCn1c(CN2CCN(c3cccc(Cl)c3)CC2)nc2c1c(=O)n(C)c(=O)n2C | 85 | 110% (inactive) | 85% (inactive) | 94.5% (inactive) | 80.1% (inactive) | 41.5% (inactive) | 38.6 | 80.1 | -3.07% (inactive) | -6.17% (inactive)
10 | OCc1nc2ccccc2n1CCCOc1ccccc1 | 80.5 | 102% (inactive) | 80.5% (inactive) | 90.6% (inactive) | 103% (inactive) | 16.7% (inactive) | 85.9 | 103 | -0.13% (inactive) | -0.83% (inactive)
11 | CC(=O)NCc1ccc(C(=O)CSc2nnc(-c3ccncc3)n2Cc2ccccc2)o1 | 99.5 | 92.5% (inactive) | 99.5% (inactive) | 97% (inactive) | 97.1% (inactive) | 9.33% (inactive) | 87.8 | 97.1 | -5% (inactive) | 10.3% (inactive)
12 | c1cc2c(cc1C1=Nn3c(nnc3C3CCCCC3)SC1)OCO2 | 133 | 108% (inactive) | 133% (inactive) | 64.8% (inactive) | 9.93% (active) | -67.4% (inactive) | 77.3 | 9.93 | -1.84% (inactive) | 3.06% (inactive)
13 | CCc1nnc(NC(=O)c2ccc(-c3cccc(C(F)(F)F)c3)o2)s1 | 102 | 130% (inactive) | 102% (inactive) | 102% (inactive) | 91.4% (inactive) | 11.2% (inactive) | 80.2 | 91.4 | -5.6% (inactive) | -4.03% (inactive)
14 | COc1ccc(C2NC(c3ccc(OC)c(OC)c3OC)C(C)C(=O)C2C)c(OC)c1OC (stereo not given) | 99.5 | 88.5% (inactive) | 99.5% (inactive) | 99.7% (inactive) | 92.4% (inactive) | 7.84% (inactive) | 84.5 | 92.4 | -3.42% (inactive) | -2.22% (inactive)
15 | Cc1occc1C(=O)Nc1cccnc1 | 101 | 92% (inactive) | 101% (inactive) | 100% (inactive) | 97.7% (inactive) | 3.58% (inactive) | 94.1 | 97.7 | -7.73% (inactive) | 2.9% (inactive)
16 | Cn1c(=O)c2c(-c3ccncc3)c3c(nc2n(C)c1=O)-c1ccccc1C3=O | 94 | 104% (inactive) | 94% (inactive) | 98.4% (inactive) | 95% (inactive) | 2.95% (inactive) | 92 | 95 | -1.6% (inactive) | 9.37% (inactive)

Row | SMILES | viability [1] [%] | Her2 level [2] | viability [3] | viability [4] | viability [5] | differential viability (reversal) ([6]; H69AR cells + 2 uM doxorubicin) | viability [6, 9] [%] | viability [6, 10] [%] | inhibition [7] | inhibition [8]
17 | O=C(Cn1cnc2c(nnn2-c2ccc(F)cc2)c1=O)NCc1ccco1 | 97 | 74% (inactive) | 97% (inactive) | 97.1% (inactive) | 84.8% (inactive) | -0.975% (inactive) | 85.7 | 84.8 | -0.39% (inactive) | -2.73% (inactive)
18 | COc1ccc(C2C=C(c3ccccc3)Nc3ncnn32)cc1 (stereo not given) | 92.5 | 94.5% (inactive) | 92.5% (inactive) | 110% (inactive) | 101% (inactive) | 1.29% (inactive) | 100 | 101 | -3.65% (inactive) | 3.65% (inactive)
19 | O=C(CSc1nnc(SCc2ccc(Cl)cc2)s1)N1CCN(C(=O)c2ccco2)CC1 | 80.5 | 93% (inactive) | 80.5% (inactive) | 70.3% (inactive) | 100% (inactive) | 10.9% (inactive) | 89.2 | 100 | -8.36% (inactive) | -5.56% (inactive)
20 | COc1ccc(CNC(=O)Cn2nc(C(F)(F)F)c3c2CCC3)cc1 | 89.5 | 91.5% (inactive) | 89.5% (inactive) | 103% (inactive) | 99.5% (inactive) | 11.9% (inactive) | 87.6 | 99.5 | -6.13% (inactive) | 5.74% (inactive)
21 | COc1ccccc1N1CCN(C/C(O)=C(\C#N)c2nc(-c3ccccc3)cs2)CC1 | 94 | 108% (inactive) | 94% (inactive) | 84.1% (inactive) | 90.8% (inactive) | -6.43% (inactive) | 97.2 | 90.8 | 0.55% (inactive) | 12.5% (inactive)
22 | CN1CCN(C(=O)C2(NC(=O)Nc3cccc(F)c3)CCCCC2)CC1 | 81 | 97% (inactive) | 81% (inactive) | 97.4% (inactive) | 93.9% (inactive) | -9.36% (inactive) | 103 | 93.9 | -3.65% (inactive) | -3.02% (inactive)
23 | O=C(CN(Cc1ccco1)C(=O)c1cc(=O)[nH]c2ccccc12)Nc1ccccc1Br | 97 | 79.5% (inactive) | 97% (inactive) | 98.2% (inactive) | 83.1% (inactive) | 9.09% (inactive) | 74 | 83.1 | -4.4% (inactive) | -0.33% (inactive)
24 | CCCOc1ccccc1NC(=O)c1ccc(N)cc1 | 95 | 84% (inactive) | 95% (inactive) | 100% (inactive) | 98.2% (inactive) | 7.58% (inactive) | 90.6 | 98.2 | -5.53% (inactive) | -2.17% (inactive)
25 | Cc1nnc(SCC(=O)Nc2ccc3c(c2)OCCO3)n1CC1CCCO1 (stereo not given) | 102 | 88.5% (inactive) | 102% (inactive) | 91.8% (inactive) | 94% (inactive) | 3.46% (inactive) | 90.6 | 94 | -5.14% (inactive) | -3.33% (inactive)
26 | O=C(OCc1cccs1)c1ccccc1NS(=O)(=O)c1ccc2c(c1)OCCO2 | 91.5 | 94% (inactive) | 91.5% (inactive) | 121% (inactive) | 102% (inactive) | 15.6% (inactive) | 86.7 | 102 | -3.95% (inactive) | 5.74% (inactive)
27 | CN1CCN(c2ncnc3c2cnn3-c2ccc(Cl)cc2)CC1 | 109 | 94% (inactive) | 109% (inactive) | 53.6% (inactive) | 89.3% (inactive) | 1.02% (inactive) | 88.3 | 89.3 | -0.27% (inactive) | 2.5% (inactive)
28 | O=C(OCCCN1C(=O)c2ccccc2C1=O)c1ccco1 | 102 | 105% (inactive) | 102% (inactive) | 96% (inactive) | 95.2% (inactive) | 1.29% (inactive) | 93.9 | 95.2 | 0.79% (inactive) | -0.16% (inactive)
29 | Cc1ccc(-c2nnc(SC(C)C#N)n2N)cc1 (stereo not given) | 108 | 83% (inactive) | 108% (inactive) | 88.5% (inactive) | 92.3% (inactive) | 9.2% (inactive) | 83.1 | 92.3 | -5.68% (inactive) | 4.44% (inactive)
30 | Nc1nc2n(n1)C(c1cccc(Cl)c1)CC(c1ccc(F)cc1)N2 (stereo not given) | 86.5 | 97.5% (inactive) | 86.5% (inactive) | 106% (inactive) | 100% (inactive) | -10.5% (inactive) | 111 | 100 | -5.47% (inactive) | -0.83% (inactive)
31 | Cc1ccnc(NS(=O)(=O)c2ccc(NC(=O)Cc3cccs3)cc2)n1 | 94.5 | 111% (inactive) | 94.5% (inactive) | 87.6% (inactive) | 100% (inactive) | 8.61% (inactive) | 91.9 | 100 | 2.84% (inactive) | -2.79% (inactive)
